In ChEMBL document CHEMBL1132904, “'Double-Drugs'--a new class of prodrug form of an HIV protease inhibitor conjugated with a reverse transcriptase inhibitor by a spontaneously cleavable linker” (Bioorg Med Chem Lett, 2000):
Converted amounts (≈) assume the structure as drawn. The source made the active and inactive calls. No cut-off for these calls is given here.

Columns and labels:
MOLT-4 = test: Compound was evaluated for anti-HIV activity against HIV-1Lal inoculated with Molt-4 cells; format: functional, cell-based; conditions: Homo sapiens
In short: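 HIV-1 LAI (100 TCID50) was inoculated together with 4-fold serial dilutions of compound onto Molt-4 cells at 5000 cells/well. Cultures were kept 7 days. Surviving cells were quantified by WST-8 assay, and EC50 was calculated from the ratios of surviving cells.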

[1] = target: Human immunodeficiency virus type 1 protease (Human immunodeficiency virus 1, UniProt Q72874); test: Inhibitory activity against HIV-1 IIIB/CEM-SS protease
[2] = target: Human immunodeficiency virus type 1 protease (Human immunodeficiency virus 1) (UniProt Q72874); test: Compound was evaluated for the percentage inhibition of HIV protease at 5 uM
[3] = Water solubility by RP-HPLC; format: ADME
In short: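 Aliquots of compound solutions were injected onto HPLC. Dissolved concentration was determined by comparison of peak area.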

[4] = system: Human immunodeficiency virus 1; test: Relative potency of compound to that of AZT was determined
[5] = target: Human immunodeficiency virus type 1 protease (Human immunodeficiency virus 1) (UniProt Q72874); test: Inhibitory activity against HIV protease; Active
[6] = Therapeutic index was determined; conditions: read-out: Therapeutic index

Row | Structure (SMILES) | EC50 (MOLT-4) | Activity [5] | further results
1 | Cc1cccc(C)c1OCC(=O)N[C@@H](Cc1ccccc1)[C@H](O)C(=O)N1CSC(C)(C)[C@H]1C(=O)NC(C)(C)C | 92 nM |  | 
2 | Cc1cccc(C)c1OCC(=O)N[C@@H](Cc1ccccc1)[C@H](OC(=O)CCC(=O)OCC1OC(n2cc(C)c(=O)[nH]c2=O)CC1N=[N+]=[N-])C(=O)N1CSC(C)(C)[C@H]1C(=O)NC(C)(C)C (stereo partly drawn) |  |  | EC50 [1]: 189 nM
3 | Cc1cccc(C)c1OCC(=O)N[C@@H](Cc1ccccc1)[C@H](OC(=O)CCCC(=O)NCCC(=O)OCC1OC(n2cc(C)c(=O)[nH]c2=O)CC1N=[N+]=[N-])C(=O)N1CSC(C)(C)[C@H]1C(=O)NC(C)(C)C (stereo partly drawn) | 3.4 nM |  | inhibition [2]: 12%; solubility [3]: 235 µg/mL (≈ 237 µM); Relative potency [4]: 1.8
4 | CC(C)(C)NC(=O)[C@H]1N(C(=O)[C@@H](O)[C@H](Cc2ccccc2)NC(=O)CC(C)(C)C(=O)O)CSC1(C)C |  | Active | 
5 | Cc1cccc(C)c1OCC(=O)N[C@@H](Cc1ccccc1)[C@H](OC(=O)CCC(=O)O)C(=O)N1CSC(C)(C)[C@H]1C(=O)NC(C)(C)C |  | Active | 
6 | Cc1cccc(C)c1OCC(=O)N[C@@H](Cc1ccccc1)[C@H](OC(=O)CCCC(=O)O)C(=O)N1CSC(C)(C)[C@H]1C(=O)NC(C)(C)C |  | Active | 
7 | Cc1ccccc1CNC(=O)[C@H]1N(C(=O)[C@@H](O)[C@H](Cc2ccccc2)NC(=O)CC(C)(C)C(=O)O)CSC1(C)C |  | Active | 
8 | Cc1ccccc1CNC(=O)[C@H]1N(C(=O)[C@H](O)[C@@H](Cc2ccccc2)NC(=O)CC(C)(C)C(=O)OCC2OC(n3cc(C)c(=O)[nH]c3=O)CC2N=[N+]=[N-])CSC1(C)C (stereo partly drawn) |  | Active | 
9 | Cc1cn(C2CC(N=[N+]=[N-])C(COC(=O)C(C)(C)CC(=O)N[C@H](Cc3ccccc3)[C@@H](O)C(=O)N3CSC(C)(C)[C@H]3C(=O)NC(C)(C)C)O2)c(=O)[nH]c1=O (stereo partly drawn) |  | Active | 
10 | Cc1cn(C2CC(N=[N+]=[N-])C(COC(=O)CCN)O2)c(=O)[nH]c1=O (stereo not drawn) |  | Active | 
11 | Cc1cn(C2CC(N=[N+]=[N-])C(COC(=O)CN)O2)c(=O)[nH]c1=O (stereo not drawn) |  | Active | 
12 | Cc1cccc(C)c1OCC(=O)N[C@@H](Cc1ccccc1)[C@H](OC(=O)CCC(=O)NCC(=O)OCC1OC(n2cc(C)c(=O)[nH]c2=O)CC1N=[N+]=[N-])C(=O)N1CSC(C)(C)[C@H]1C(=O)NC(C)(C)C (stereo partly drawn) [KNI-1038] | 5.3 nM |  | inhibition [2]: 37%; solubility [3]: 290 µg/mL (≈ 301 µM); Relative potency [4]: 1.2
13 | Cc1cccc(C)c1OCC(=O)N[C@@H](Cc1ccccc1)[C@H](OC(=O)CCCC(=O)NCC(=O)OCC1OC(n2cc(C)c(=O)[nH]c2=O)CC1N=[N+]=[N-])C(=O)N1CSC(C)(C)[C@H]1C(=O)NC(C)(C)C (stereo partly drawn) [KNI-1039] | 0.1 nM |  | inhibition [2]: 55%; solubility [3]: 371 µg/mL (≈ 380 µM); selectivity ratio [6]: > 2000; Relative potency [4]: 62
14 | Cc1cccc(C)c1OCC(=O)N[C@@H](Cc1ccccc1)[C@H](OC(=O)CCC(=O)NCCC(=O)OCC1OC(n2cc(C)c(=O)[nH]c2=O)CC1N=[N+]=[N-])C(=O)N1CSC(C)(C)[C@H]1C(=O)NC(C)(C)C (stereo partly drawn) [KNI-1046] | 1 nM |  | inhibition [2]: 7%; solubility [3]: 373 µg/mL (≈ 382 µM); Relative potency [4]: 6.2
15 | Cc1cn([C@H]2C[C@H](N=[N+]=[N-])[C@@H](CO)O2)c(=O)[nH]c1=O [ZIDOVUDINE] | 6.2 nM |  | 
